# Laboratory results from paper PMC3232455 (Molecular therapy : the journal of the American Society of …, 2011).
# Legend:
# [1] = test system: CLL cells; assay: MTT cell viability assay in primary CLL samples; format: cell-based, human; conditions: six fresh primary CLL patient samples, 24 hours with 0-20 μM peptide
# Procedure, shortened: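 Human PBMCs isolated from fresh patient blood by density centrifugation and kept in RPMI 1640 with 10% FBS and penicillin/streptomycin. Seeded at 3 × 10^5 cells/well with 0–20 µmol/l unlabelled test peptide under tissue-culture conditions, then MTT read-out. Viability expressed as percentage of untreated controls.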
# [2] = test system: HeLa and glioma cells; conditions: cited from earlier work
Substance,Cell viability (in words) [1],Cell uptake and distribution (in words) [2]
NH2-asrslhslaG-Ahx-rrrrrrrrGC-COOH [asr-a-r8],no loss of viability,–
FFLIPKG-R8,–,diffusely label the cytoplasm within five minutes
